The EternaBench riboswitch data

Test system: MS2 coat protein
Experiment: apparent Kd, MS2 coat protein; higher = weaker binding; RNA-MaP array; FMN 200 µM where present
In short: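 Stalled E. coli RNA polymerase transcribed each design on Illumina sequencing-chip clusters. The clusters were titrated with SNAP-549-labelled MS2 coat protein, starting at 0.7 or 1.5 nM and doubling up to 3 µM, first without ligand and then with constant ligand, in 100 mM Tris-HCl pH 7.5, 80 mM KCl, 4 mM MgCl2, BSA, DTT, yeast tRNA and Tween-20. Green signal was normalised to red-channel RNA signal and to the control-cluster median Fmax. The apparent Kd is the median of filtered binding-curve fits made for each cluster.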

[1] = designed as: ON switch for flavin mononucleotide, no ligand
[2] = ligand present: flavin mononucleotide, designed as: ON switch for flavin mononucleotide
[3] = designed as: OFF switch for flavin mononucleotide, no ligand
[4] = ligand present: flavin mononucleotide, designed as: OFF switch for flavin mononucleotide

For “CCGCUAAAUGGAGGAUAUGGAGCCUUAUUGGCUCCAGAAGGUCAAAACAUGAGGAUCACCCAUGUGCGGCGGUCUAAUGACCGA”, the “apparent Kd” value [1] was 186 nM and the “apparent Kd” value [2] was 50.2 nM.
With “GCAGGAUAAGUGAGGAUAUACCUCUGGAUACAGAGGUAGAAGGCACAUGAGGAUCACCCAUGUCAUUCACCUGC” the “apparent Kd” value [3] was 13.3 nM and the “apparent Kd” value [4] was 24.2 nM.
In the case of “UUGGACGUCGUAGGAUAUGUAGGAUAUUCCUACAUGAGGAUCACCCAUGUUGACAUGGACGAAGGACAGAAGGACGAUGUCCAU”, the “apparent Kd” value [1] was 479 nM and the “apparent Kd” value [2] was 134 nM.
With “AGUAACAGAGGAUAUACUGUUUUAUGUGUUUAUUGUUUUGAACAUGAGGAUCACCCAUGUAGAAGGCUGAAUAA” the “apparent Kd” value [3] was 23.3 nM and the “apparent Kd” value [4] was 20.9 nM.
For “AUAUUACGAGGAUAUCGUCUCUCCCACAUGAGGAUCACCCAUGUUAUCCAUGUUUCGUUUCGAGAAGGCGUAAGUU”, the “apparent Kd” value [3] was 75.9 nM and the “apparent Kd” value [4] was 58 nM.
With “GAUACACAUGAGGAUCACCCAUGUUAGGAUAUUAGCGGGAAAGCUGUCAAAACGCCGAUGAGAAGGAACAGGAG” the “apparent Kd” value [3] was 40.6 nM and the “apparent Kd” value [4] was 31.4 nM.
With “AUGCAGGGCGAGAAGGAGCGACAUGAGGAUCACCCAUGUAUCUUCAACUCGCUAGGAUAUCGGGUUGUAUUGAAAAUUAUUGAA” the “apparent Kd” value [3] was 4.86 nM and the “apparent Kd” value [4] was 5.5 nM.
In the case of “UGGUACUAGGGAGGAUAUGGGAAGAUACAUGAGGAUCACCCAUGUUAAAGAAUGCCGAGAGGCAACUAGAAGGCCCUAGUACCU”, the “apparent Kd” value [1] was 293 nM and the “apparent Kd” value [2] was 16.3 nM.
With “GUUCUUCCUGUAAGGAUAUCCAUGUAUCAAUGUAUGGAGAAGGUACAUGAGGAUCACCCAUGUCACCCGCGUUA” the “apparent Kd” value [3] was 16.6 nM and the “apparent Kd” value [4] was 39.8 nM.
In the case of “GACUUCCGAGGAUAUACAUGAGGAUCACCCAUGUGCUUCAGCAUUUUUUGAUGCAUGGGUAGAAGGCGGUAGUU”, the “apparent Kd” value [3] was 261 nM and the “apparent Kd” value [4] was 281 nM.
In the case of “UUUAUACAUGAGGAUCACCCAUGUCAACAAAGUCGAGGAUAUGGGCAUAUUAUCUUAUUUCCAGAAGGCGAAUUCU”, the “apparent Kd” value [1] was 233 nM and the “apparent Kd” value [2] was 73.3 nM.
In the case of “UUAUUCAGAGGAUAUGCGCAUAGAUAAGACUUUUUUUCUUAACAUGAGGAUCACCCAUGUAGAAGGCUGUAAUU”, the “apparent Kd” value [3] was 18.4 nM and the “apparent Kd” value [4] was 18.7 nM.
“AAUACAUGAGGAUCACCCAUGUGCAUUGUUUAAGAGGAAGCACAGGAUAUGCAGCCAAUCGGUUAGCAGAAGGGUGACUUCAAC” was tested, and the “apparent Kd” value [1] was 85.2 nM and the “apparent Kd” value [2] was 81.6 nM.
For “GCACUGGAUGUAGGAUAUCAGGACGAUAAGUCCUGAGAAGGACAUGAGGAUCACCCAUGUGCCUUAACCAGUGCAUAUAAUAUA”, the “apparent Kd” value [3] was 12.9 nM and the “apparent Kd” value [4] was 17.3 nM.
“AUGUUACAUGAGGAUCACCCAUGUGAGGAUAUGUGUACCCGUAAAAAAGUGUCGGGCCACAGAAGGCAUUUGGA” was tested, and the “apparent Kd” value [3] was 47.3 nM and the “apparent Kd” value [4] was 75 nM.
With “AUACUUAAUGAAGGAUAUCUCAGCAUAAACCUGAGAGAAGGUCAUUAUUACAUGAGGAUCACCCAUGUUGUAGUUAAUGGGUAA” the “apparent Kd” value [3] was 352 nM and the “apparent Kd” value [4] was 341 nM.
With “AAGAGGCUAGGAUAUACAUGAGGAUCACCCAUGUGAGGGCACGGCCGGCGCGUGGCCGGUAGAAGGAGUCAAAA” the “apparent Kd” value [3] was 21.3 nM and the “apparent Kd” value [4] was 22.6 nM.
In the case of “GCAGAAAGUGUAGGAUAUAGAAAUUAGCGGAAACGCAAUACAUGAGGAUCACCCAUGUUUCCUCACUAGAAGGGCAAAAGCUGC”, the “apparent Kd” value [3] was 16.8 nM and the “apparent Kd” value [4] was 14.1 nM.
In the case of “AGCUGCCGGUCACAUGAGGAUCACCCAUGUAACCUGCAUUCACAGGAUAUGUUGGCUCCUUGCCGGCAGAAGGGUGAAGCGCCG”, the “apparent Kd” value [1] was 371 nM and the “apparent Kd” value [2] was 107 nM.
In the case of “AAACAUGUCCGAGGAUAUCUGGAAACAUUUUCAAGAGAAGGCGGACAUGAGGAUCACCCAUGUCUCUCCUCAUCAACUACAAAU”, the “apparent Kd” value [3] was 21.2 nM and the “apparent Kd” value [4] was 181 nM.
“GUGUACAUCGGAGGAUAUCAUGUAAAUACAUGAGGAUCACCCAUGUCGAUGGAGACAUCGGAGAUUGAGAAGGCCGAUGUACCG” was tested, and the “apparent Kd” value [1] was 169 nM and the “apparent Kd” value [2] was 9.35 nM.
In the case of “UAUUAUCACGAAGGAUAUGCUUACAUGAGGAUCACCCAUGUAUGUAUAUUGAUCCAGCGUUUUGAGCAGAAGGUCGUGAGUAAA”, the “apparent Kd” value [3] was 20.1 nM and the “apparent Kd” value [4] was 74.3 nM.
With “AGCUGGUGACAGCAAGAAGUUUAACAUGAGGAUCACCCAUGUAGAAGGCUGUACGGUUACCGUACAGAGGAUAUACAUAGAAAG” the “apparent Kd” value [3] was 43.7 nM and the “apparent Kd” value [4] was 57.5 nM.
